Measurements as given in ChEMBL document CHEMBL1157537 (J Med Chem, 2008).
Calls of active or inactive are those of the source. The calls are words filed in the database; no cut-off is given here.

Assays:
[1] = target: T1, Progesterone receptor (Homo sapiens) (UniProt P06401); experiment: Agonist activity at human progesterone receptor in human T47D cells assessed as alkaline phosphatase activity relative to progesterone; format: functional, cell-based
T1 sequence (whole entry): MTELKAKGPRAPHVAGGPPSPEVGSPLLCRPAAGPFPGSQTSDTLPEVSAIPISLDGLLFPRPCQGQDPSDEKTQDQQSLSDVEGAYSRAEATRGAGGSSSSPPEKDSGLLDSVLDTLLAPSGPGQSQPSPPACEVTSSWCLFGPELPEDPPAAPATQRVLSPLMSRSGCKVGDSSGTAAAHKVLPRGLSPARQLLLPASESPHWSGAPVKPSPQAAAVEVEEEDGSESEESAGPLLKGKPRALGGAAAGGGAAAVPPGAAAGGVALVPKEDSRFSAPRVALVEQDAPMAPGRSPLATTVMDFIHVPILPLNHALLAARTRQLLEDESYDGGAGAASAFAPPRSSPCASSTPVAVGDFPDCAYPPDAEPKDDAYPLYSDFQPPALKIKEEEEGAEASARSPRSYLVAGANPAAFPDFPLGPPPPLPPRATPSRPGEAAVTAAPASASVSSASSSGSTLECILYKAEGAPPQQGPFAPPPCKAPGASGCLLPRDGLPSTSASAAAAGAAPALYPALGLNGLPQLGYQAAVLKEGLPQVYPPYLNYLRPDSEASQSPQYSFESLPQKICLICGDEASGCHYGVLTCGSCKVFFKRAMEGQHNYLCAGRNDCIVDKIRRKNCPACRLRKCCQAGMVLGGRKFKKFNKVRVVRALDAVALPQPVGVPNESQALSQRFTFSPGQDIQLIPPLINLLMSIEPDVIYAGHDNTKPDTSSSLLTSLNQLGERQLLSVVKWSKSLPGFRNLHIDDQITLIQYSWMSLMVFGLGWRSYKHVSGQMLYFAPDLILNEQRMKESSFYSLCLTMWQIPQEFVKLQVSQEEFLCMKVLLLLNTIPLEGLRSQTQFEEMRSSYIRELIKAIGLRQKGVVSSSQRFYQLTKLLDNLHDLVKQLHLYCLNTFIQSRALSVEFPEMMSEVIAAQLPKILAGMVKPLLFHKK

[2] = target: T2, Progesterone receptor (Homo sapiens, UniProt P06401); experiment: Agonist activity at human progesterone receptor in human T47D cells assessed as alkaline phosphatase activity; format: functional, cell-based
T2 sequence (P06401 whole entry): T1 sequence (whole entry)

[3] = target: T1, Progesterone receptor (Homo sapiens); experiment: Agonist activity at human progesterone receptor relative to progesterone; format: functional
[4] = target: T2, Progesterone receptor; experiment: Binding affinity at human progesterone receptor
[5] = target: T2, Progesterone receptor; experiment: Agonist activity at human progesterone receptor; format: functional
[6] = species on record: Rattus norvegicus; experiment: Progestational activity in estrone-treated ovariectomized rat assessed as effect on vaginal epithelial thickness; format: functional, organism-based
Method in brief: (§1)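 Ovariectomized rats were treated with estrone, alone or combined with test progestin, and compared with vehicle and estrone-only groups. Endpoints were uterine epithelial cell height, vaginal epithelial thickness and mammary alveolar bud proliferation.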

[7] = species on record: Rattus norvegicus; experiment: Progestational activity in estrone-treated ovariectomized rat assessed as effect on uterine epithelial cell height; format: functional, organism-based; method in brief: as §1
[8] = species on record: Rattus norvegicus; experiment: Progestational activity in estrone-treated ovariectomized rat assessed as reduction of breast alveolar bud proliferation; format: functional, organism-based; method in brief: as §1
[9] = species on record: Rattus norvegicus; experiment: Progestational activity in estrone-treated ovariectomized rat assessed as inhibition of medroxyprogesterone acetate-induced effect on uterine epithelial cell height; format: functional, organism-based
Method in brief: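 Antagonist mode of the estrone-treated ovariectomized rat multi-endpoint model: compound was combined with MPA plus estrone, with vehicle and estrone-only groups. Endpoints were uterine epithelial cell height, vaginal epithelial thickness and mammary alveolar bud proliferation.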

[10] = target: T3, Androgen receptor (Homo sapiens, UniProt P10275); experiment: Agonist activity at human androgen receptor; format: functional
T3 sequence (P10275 whole entry): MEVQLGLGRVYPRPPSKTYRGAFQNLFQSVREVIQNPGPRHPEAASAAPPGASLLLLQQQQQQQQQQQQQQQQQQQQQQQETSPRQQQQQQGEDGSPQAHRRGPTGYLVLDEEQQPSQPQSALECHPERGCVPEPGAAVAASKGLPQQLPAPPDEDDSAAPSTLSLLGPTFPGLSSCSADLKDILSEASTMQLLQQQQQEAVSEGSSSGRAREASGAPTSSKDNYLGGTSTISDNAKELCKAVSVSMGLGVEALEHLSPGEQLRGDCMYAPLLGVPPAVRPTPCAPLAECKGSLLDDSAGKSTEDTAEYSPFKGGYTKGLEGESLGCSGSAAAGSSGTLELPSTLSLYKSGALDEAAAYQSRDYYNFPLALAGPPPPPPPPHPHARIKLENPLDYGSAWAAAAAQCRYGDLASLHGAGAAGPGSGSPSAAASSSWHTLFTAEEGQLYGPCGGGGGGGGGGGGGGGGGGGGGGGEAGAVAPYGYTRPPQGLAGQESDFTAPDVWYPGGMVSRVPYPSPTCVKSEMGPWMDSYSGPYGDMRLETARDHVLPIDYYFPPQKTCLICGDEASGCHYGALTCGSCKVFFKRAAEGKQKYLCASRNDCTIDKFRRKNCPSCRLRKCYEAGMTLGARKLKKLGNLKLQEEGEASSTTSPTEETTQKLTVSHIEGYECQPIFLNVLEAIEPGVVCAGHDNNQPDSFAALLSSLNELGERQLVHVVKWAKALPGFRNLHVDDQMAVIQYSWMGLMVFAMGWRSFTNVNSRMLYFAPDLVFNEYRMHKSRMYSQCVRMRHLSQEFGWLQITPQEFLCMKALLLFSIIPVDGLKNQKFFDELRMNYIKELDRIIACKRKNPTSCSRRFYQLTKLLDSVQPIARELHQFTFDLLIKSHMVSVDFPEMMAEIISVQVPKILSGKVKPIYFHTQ

[11] = target: T4, Glucocorticoid receptor (Homo sapiens, UniProt P04150); experiment: Antagonist activity at human glucocorticoid receptor; format: functional
T4 sequence (P04150 whole entry): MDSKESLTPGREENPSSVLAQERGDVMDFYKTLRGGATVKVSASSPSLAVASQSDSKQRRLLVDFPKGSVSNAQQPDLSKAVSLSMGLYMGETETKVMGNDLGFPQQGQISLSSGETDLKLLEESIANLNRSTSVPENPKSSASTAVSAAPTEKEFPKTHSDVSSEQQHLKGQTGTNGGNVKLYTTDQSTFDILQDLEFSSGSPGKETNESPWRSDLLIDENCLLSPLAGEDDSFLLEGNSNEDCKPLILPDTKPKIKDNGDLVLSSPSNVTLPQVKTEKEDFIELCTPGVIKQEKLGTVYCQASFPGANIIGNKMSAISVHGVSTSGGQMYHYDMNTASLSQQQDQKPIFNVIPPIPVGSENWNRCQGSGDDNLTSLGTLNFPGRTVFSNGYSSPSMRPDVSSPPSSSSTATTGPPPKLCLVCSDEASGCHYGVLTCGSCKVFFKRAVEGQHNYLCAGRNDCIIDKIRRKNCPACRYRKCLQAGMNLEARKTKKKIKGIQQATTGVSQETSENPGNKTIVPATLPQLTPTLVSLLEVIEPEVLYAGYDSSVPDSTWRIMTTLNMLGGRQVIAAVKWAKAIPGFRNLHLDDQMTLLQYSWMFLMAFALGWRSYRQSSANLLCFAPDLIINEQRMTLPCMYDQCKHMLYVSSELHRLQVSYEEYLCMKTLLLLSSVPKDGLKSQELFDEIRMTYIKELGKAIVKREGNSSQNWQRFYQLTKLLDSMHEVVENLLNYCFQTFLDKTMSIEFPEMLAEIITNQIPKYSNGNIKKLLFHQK

[12] = target: T5, Mineralocorticoid receptor (Homo sapiens, UniProt P08235); experiment: Antagonist activity at human mineralocorticoid receptor; format: functional
T5 sequence (P08235 whole entry): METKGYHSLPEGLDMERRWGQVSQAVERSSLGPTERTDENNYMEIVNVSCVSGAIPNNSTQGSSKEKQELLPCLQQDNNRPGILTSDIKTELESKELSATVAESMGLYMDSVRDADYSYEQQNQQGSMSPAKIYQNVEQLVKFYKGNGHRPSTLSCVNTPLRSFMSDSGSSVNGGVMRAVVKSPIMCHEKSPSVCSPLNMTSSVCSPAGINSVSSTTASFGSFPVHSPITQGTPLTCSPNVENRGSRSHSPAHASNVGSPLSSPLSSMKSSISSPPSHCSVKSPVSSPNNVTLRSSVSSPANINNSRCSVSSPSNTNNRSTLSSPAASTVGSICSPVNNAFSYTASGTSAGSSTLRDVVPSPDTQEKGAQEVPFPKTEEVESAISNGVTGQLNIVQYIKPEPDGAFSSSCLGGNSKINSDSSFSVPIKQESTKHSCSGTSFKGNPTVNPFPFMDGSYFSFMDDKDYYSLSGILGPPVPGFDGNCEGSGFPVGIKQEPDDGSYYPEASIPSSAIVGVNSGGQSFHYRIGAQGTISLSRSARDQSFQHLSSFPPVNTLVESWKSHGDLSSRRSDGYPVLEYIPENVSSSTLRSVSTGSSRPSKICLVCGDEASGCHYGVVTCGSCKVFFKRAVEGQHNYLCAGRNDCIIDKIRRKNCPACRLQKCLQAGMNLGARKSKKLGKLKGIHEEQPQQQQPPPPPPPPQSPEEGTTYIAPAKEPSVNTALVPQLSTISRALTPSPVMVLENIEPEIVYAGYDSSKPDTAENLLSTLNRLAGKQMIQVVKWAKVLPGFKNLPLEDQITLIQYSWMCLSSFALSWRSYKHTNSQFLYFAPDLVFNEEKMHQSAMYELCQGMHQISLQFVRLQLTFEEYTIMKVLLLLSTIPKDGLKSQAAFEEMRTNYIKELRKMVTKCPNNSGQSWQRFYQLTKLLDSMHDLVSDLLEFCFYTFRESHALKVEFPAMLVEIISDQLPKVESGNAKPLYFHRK

Row | Efficacy [1] | EC50 [2] | Efficacy [3] | EC50 [5] | Compound | further results
1 | 59% | 2.8 nM | 177% | 0.4 nM | CC1=CC(C)(C)Nc2ccc3c(c21)[C@H]([C@H]1CCC[C@@]2(C)O[C@@H]12)Oc1c(F)cc(F)cc1-3 | Ki [4]: 1.2 nM
2 | 98% | – | 98% | – | CC(=O)O[C@]1(C(C)=O)CC[C@H]2[C@@H]3C[C@H](C)C4=CC(=O)CC[C@]4(C)[C@H]3CC[C@@]21C | Activity [6]: Active; Activity [7]: Active; Activity [8]: Active
3 | – | – | – | – | C[C@@H]1C[C@@H]2C(=C3CCC(=O)C=C31)[C@@H](c1ccc(N(C)C)cc1)C[C@@]1(C)[C@H]2CC[C@@]12CCCO2 | Activity [9]: Active
4 | 66% | 96 nM | 97% | 10.7 nM | CC1=CC(C)(C)Nc2ccc3c(c21)[C@H]([C@H]1CCCC(C)=C1C)Oc1c(F)cc(F)cc1-3 (racemic) | –
5 | 66% | 27 nM | 171% | 3.4 nM | CC1=CC(C)(C)Nc2ccc3c(c21)[C@H]([C@@H]1C=CCCC1)Oc1c(F)cc(F)cc1-3 (racemic) | Ki [4]: 4.8 nM
6 | – | – | 162% | – | CC1=C[C@@H]([C@@H]2Oc3c(F)cc(F)cc3-c3ccc4c(c32)C(C)=CC(C)(C)N4)CCC1 (racemic) | –
7 | 63% | – | 100% | – | CC1=C[C@H]([C@@H]2Oc3c(F)cc(F)cc3-c3ccc4c(c32)C(C)=CC(C)(C)N4)CCC1 (racemic) | –
8 | – | – | 11% | – | CC1=C[C@@H]([C@@H]2Oc3c(F)cc(F)cc3-c3ccc4c(c32)C(C)=CC(C)(C)N4)CCC1 (stereo in doubt; (+)-5d) | –
9 | – | – | – | – | CC1=C[C@@H]([C@@H]2Oc3c(F)cc(F)cc3-c3ccc4c(c32)C(C)=CC(C)(C)N4)CCC1 (stereo in doubt; (-)-5c) | EC50 [10]: 1800 nM; IC50 [11]: 34 nM; IC50 [12]: 1350 nM
